Experimental data from ChEMBL document CHEMBL1275442, “Pharmacokinetics and tissue distribution of anidulafungin in rats” (Antimicrob Agents Chemother, 2008).
Values after ≈ are worked out from the molar mass of the structure shown. One block for each compound: values may come before it. *1 amine or outer side, *2 acyl side, *3 side chain or, on linkers, in order; H or OH if unused. Where a SMILES comes first, the peptide text is derived from it. Bridges are numbered along the chain shown (N, C = ends). [ ]: non-standard residue; d: D form. The star is where a group is joined. hTyr(3S-OH,4S-OH,3'-OSO3H) = N[C@H](C(=O)O)[C@H](O)[C@@H](O)c1ccc(O)c(OS(=O)(=O)O)c1; pTerphenylCO(4''-OnC5H11) = CCCCCOc1ccc(-c2ccc(-c3ccc(C(=O)*)cc3)cc2)cc1; Orn(4R-OH,5R-OH) = O=C([C@H](C[C@@H](O)[C@@H](O)N[*:3])N[*:1])[*:2]; hTyr(3S-OH,4S-OH) = N[C@H](C(=O)O)[C@H](O)[C@@H](O)c1ccc(O)cc1; Pro(3S-OH,4S-Me) = C[C@H]1CN[C@H](C(=O)O)[C@H]1O; X1 = CCCCCOc1ccc(-c2cc(-c3ccc(C(=O)*)cc3)no2)cc1; Gln(3R-OH) = NC(=O)C[C@@H](O)[C@H](N)C(=O)O; Hyp = O=C(O)[C@@H]1C[C@@H](O)CN1

Assays:
[1] = Total body clearance in F344 rat at 5 mg/kg, iv administered as single bolus dose; type: ADME, organism-based; parameters: dose 5 mg/kg, route intravenous; details: in vivo
In short: (§1)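 F344 males, 10 to 11 weeks old and 223.6 to 243.8 g, got a single 5 mg/kg iv dose of [14C]anidulafungin over about 5 min. Plasma and tissues were collected predose and at 0.083 to 72 h, n = 3 per time point. Parent drug was quantified by HPLC-UV, with LLOQ/ULOQ of 20/5,120 ng/ml in plasma and 220/56,320 ng/g in tissue. Noncompartmental parameters came from a composite mean concentration-time profile.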

[2] = Volume of distribution in F344 rat at 5 mg/kg, iv administered as single bolus dose; type: ADME, organism-based; parameters: dose 5 mg/kg, route intravenous; details: in vivo; in short: as §1
Candida = assay: Antifungal activity against Candida sp.; type: functional
Aspergillus fumigatus = assay: Antifungal activity against Aspergillus fumigatus; type: functional
Aspergillus flavus = assay: Antifungal activity against Aspergillus flavus; type: functional
[3] = Ratio of AUC (0 to infinity) in F344 rat liver to AUC (0 to infinity) in F344 rat plasma at 5 mg/kg, iv administered as single bolus dose; type: ADME, organism-based; parameters: dose 5 mg/kg, route intravenous; details: liver and plasma
In short: (§2)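 Male F344 rats, 10–11 weeks old, 223.6–243.8 g, given a single IV dose of [¹⁴C]-labelled drug over about 5 min. Tissue and plasma sampled predose and at 0.083–72 h, n = 3 per time point. Parent drug measured by HPLC-UV; tissue LLOQ 220 ng/g, plasma LLOQ 20 ng/ml. AUC0-∞ by noncompartmental analysis of the composite mean profile; ratio is tissue AUC over plasma AUC.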

[4] = Ratio of AUC (0 to infinity) in F344 rat kidney to AUC (0 to infinity) in F344 rat plasma at 5 mg/kg, iv administered as single bolus dose; type: ADME, organism-based; parameters: dose 5 mg/kg, route intravenous; details: kidney and plasma; in short: as §2
[5] = Ratio of AUC (0 to infinity) in F344 rat lung to AUC (0 to infinity) in F344 rat plasma at 5 mg/kg, iv administered as single bolus dose; type: ADME, organism-based; parameters: dose 5 mg/kg, route intravenous; details: lung and plasma; in short: as §2
[6] = Ratio of AUC in rat lung to AUC in rat plasma at 1 mg/kg, iv; type: ADME, organism-based; parameters: dose 1 mg/kg, route intravenous; details: lung and plasma, read-out: Ratio AUC
[7] = Ratio of AUC in rat liver to AUC in rat plasma at 1 mg/kg, iv; type: ADME, organism-based; parameters: dose 1 mg/kg, route intravenous; details: liver and plasma, read-out: Ratio AUC
[8] = Ratio of AUC in rat kidney to AUC in rat plasma at 1 mg/kg, iv; type: ADME, organism-based; parameters: dose 1 mg/kg, route intravenous; details: kidney and plasma, read-out: Ratio AUC

SMILES: CCCCCOc1ccc(-c2ccc(-c3ccc(C(=O)N[C@H]4C[C@@H](O)[C@@H](O)NC(=O)[C@@H]5[C@@H](O)[C@@H](C)CN5C(=O)[C@H]([C@@H](C)O)NC(=O)[C@H]([C@H](O)[C@@H](O)c5ccc(O)cc5)NC(=O)[C@@H]5C[C@@H](O)CN5C(=O)[C@H]([C@@H](C)O)NC4=O)cc3)cc2)cc1 [ANIDULAFUNGIN] ({pTerphenylCO(4''-OnC5H11)}-[Orn(4R-OH,5R-OH)]T[Hyp][hTyr(3S-OH,4S-OH)]T[Pro(3S-OH,4S-Me)]; lactam 1-C)
clearance [1]: 1.4 mL/min/kg | Vd [2]: 2.2 L/kg | MIC90 (Candida): 0.06 µg/mL (≈ 0.0526 µM) | MIC90 (Aspergillus fumigatus): 0.03 µg/mL (≈ 0.0263 µM) | MIC90 (Aspergillus flavus): 0.08 µg/mL (≈ 0.0702 µM)

Kp [3]: 12.4 | Kp [4]: 10.7 | Kp [5]: 10.4
SMILES: CC[C@H](C)C[C@H](C)CCCCCCCCC(=O)N[C@H]1C[C@@H](O)[C@@H](NCCN)NC(=O)[C@@H]2[C@@H](O)CCN2C(=O)[C@H]([C@H](O)CCN)NC(=O)[C@H]([C@H](O)[C@@H](O)c2ccc(O)cc2)NC(=O)[C@@H]2C[C@@H](O)CN2C(=O)[C@H]([C@@H](C)O)NC1=O [CASPOFUNGIN]

SMILES: CCCCCOc1ccc(-c2cc(-c3ccc(C(=O)N[C@H]4C[C@@H](O)[C@@H](O)NC(=O)[C@@H]5[C@@H](O)[C@@H](C)CN5C(=O)[C@H]([C@H](O)CC(N)=O)NC(=O)[C@H]([C@H](O)[C@@H](O)c5ccc(O)c(OS(=O)(=O)O)c5)NC(=O)[C@@H]5C[C@@H](O)CN5C(=O)[C@H]([C@@H](C)O)NC4=O)cc3)no2)cc1 [MICAFUNGIN] (X1-[Orn(4R-OH,5R-OH)]T[Hyp][hTyr(3S-OH,4S-OH,3'-OSO3H)][Gln(3R-OH)][Pro(3S-OH,4S-Me)]; lactam 1-C)
Kp [6]: 3.6 | Kp [7]: 7.8 | Kp [8]: 3.2
